Screening data (PubChem)
Xi reactivation: activators of inactive X chromosome reactivation, primary screen, imaging, XiGFP fibroblasts, GFP high-content imaging, set 2; XiGFP mouse fibroblasts, % GFP-positive cells imaging, 3 d; cells co-treated with 5-aza-dC sensitizer; scaled so ellipticine positive control = 100%; activation, % at 7.58 µM; hit rate 0.055% among 360,000;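 active = mean normalized replicate activation at least 10% and every replicate at or above 10%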
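assay system = SV40-immortalized XiGFP fibroblast cells, line 68-5-11 | buffer or medium = DMEM plus 5-aza-dC sensitizer | doses = single-point pinned compound dosing | times = 3-day compound exposure, then 15 min fixation at room temperature | benchmarks = positive control ellipticine, 6 µM final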
PglD DTNB: C. jejuni PglD acetyltransferase inhibitors, primary screen, biochemical, DTNB colorimetric, single point | hit rate 0.098% among 360,000 | inhibition, % at 12.5 µM | UDP-N-acetylbacillosamine N-acetyltransferase PglD (Campylobacter jejuni) | AID 602405, 2012 | purified PglD enzyme, DTNB colorimetric CoA detection; in the data active = inhibition above about 16%, passing the limit was not always enough
E-sel inducer: E-selectin induction in HUVECs, primary screen, imaging, HUVEC, immunofluorescence imaging, single point; hit rate 0.37% among 260,000; activation, % at 7.58 µM; normalized: neutral wells 0, TNF-alpha wells 100; AID 686992, 2013; P16581;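 active = mean E-selectin-positive cell signal at least 10% of the positive control, reached in at least 60% of replicates, without over 20% cell loss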
Target sequence (P16581 whole entry, looked up): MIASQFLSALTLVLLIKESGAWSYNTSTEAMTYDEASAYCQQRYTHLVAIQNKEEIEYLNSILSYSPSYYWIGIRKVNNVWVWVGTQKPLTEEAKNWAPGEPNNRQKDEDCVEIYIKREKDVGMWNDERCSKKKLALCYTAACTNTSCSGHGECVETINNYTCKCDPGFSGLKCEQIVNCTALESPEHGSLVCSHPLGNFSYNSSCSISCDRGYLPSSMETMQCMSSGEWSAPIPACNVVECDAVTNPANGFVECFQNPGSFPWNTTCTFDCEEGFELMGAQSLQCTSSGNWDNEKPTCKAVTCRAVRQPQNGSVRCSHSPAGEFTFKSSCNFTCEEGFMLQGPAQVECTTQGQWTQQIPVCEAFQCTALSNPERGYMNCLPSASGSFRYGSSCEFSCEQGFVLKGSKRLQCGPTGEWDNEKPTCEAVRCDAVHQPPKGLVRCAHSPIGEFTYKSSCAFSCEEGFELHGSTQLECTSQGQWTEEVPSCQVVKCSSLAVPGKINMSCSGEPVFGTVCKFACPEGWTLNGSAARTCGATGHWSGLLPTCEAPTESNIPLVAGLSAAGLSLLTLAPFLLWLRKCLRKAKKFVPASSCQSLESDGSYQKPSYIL
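Read-out basis: % PE-positive cells; Test system: HUVEC primary endothelial cells; Technique: immunofluorescence imaging; Dosing: single-point compound dose.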
rRNA inh HTS: reduced GFP signal of wild-type E. coli, primary screen, bacterial rRNA inhibitor project, GFP/RFP fluorescence, OD600, single point; GFP signal change (wild-type ribosome), % (no concentration beside the values); hit rate 1.6% among 350,000; E. coli WT GFP vs humanized-ribosome RFP mutants, 24 h; active compounds read low; DMSO median 0, no signal -100;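 active = significant combined selectivity score with lowered wild-type GFP, culture density cut under 30%, mutant RFP and density less affected; inactive = any of these conditions unmet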
RAD52 inh: RAD52 DNA annealing inhibitors, primary screen, biochemical, FRET, single point, set 2. DNA repair protein RAD52 homolog (Homo sapiens), P43351. recombinant RAD52 DNA annealing, FRET fluorescence. inhibition, % at 18.7 µM. hit rate 0.46% among 360,000;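 active = every replicate showing at least 50% inhibition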
RAD54 inh: inhibitors of human RAD54 branch migration, primary screen, biochemical, fluorescence, single point | hit rate 0.14% among 360,000 | DNA repair and recombination protein RAD54-like (Homo sapiens), Q92698 | inhibition, % at 10.4 µM | RAD54 Holliday junction branch migration, FAM/BHQ fluorescence;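 active = mean normalized replicate activity at least 40 and at least half of replicates scoring 40 or more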;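 note: inhibitors cause a drop in the FAM fluorescence signal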
Each line names hits and unclear results; the compound was inactive in the other large screens. A selection: hits, their analogues and other compounds. The true share with any hit is near 2%.

COc1ccc(C(=O)Oc2ccc(/C=N/O)cc2)cc1	rRNA inh HTS -26.3 (no result: Xi reactivation, E-sel inducer)
O=C(O)c1ccc2c(c1)N(Cc1ccc(F)cc1)C(=O)c1ccccc1S2	rRNA inh HTS -19.9 (no result: E-sel inducer)
CN(C)CC/C=C1/c2cc(F)ccc2CSc2ccc(F)cc21	none (no result: PglD DTNB, rRNA inh HTS, RAD52 inh, RAD54 inh)
Cc1cc(C)n(CCC(=O)N/N=C/c2ccc(Br)c([N+](=O)[O-])c2)n1	rRNA inh HTS -15.3
C[C@@H]1CCCCO[C@@H](CN(C)C)[C@H](C)CN([C@H](C)CO)C(=O)c2cc(NC(=O)Nc3ccc(C(F)(F)F)cc3)ccc2O1	RAD52 inh 50 (no result: E-sel inducer)
COc1cc(/C=C/C(=O)OCC(=O)N2CCC(Cc3ccccc3)CC2)ccc1O	rRNA inh HTS -32
CS(=O)(=O)NNC(=O)c1csc(Cc2c(Cl)sc3ccc(Cl)cc23)n1	E-sel inducer 63 (no result: PglD DTNB, RAD54 inh)
CCOc1ccc(NC(=S)N2CCN(C/C=C/c3ccccc3)CC2)cc1	rRNA inh HTS -28 (no result: PglD DTNB, E-sel inducer, RAD54 inh)
O=C1OC(OC2CCCCC2)(c2ccccc2)c2ccccc21 (stereo unspecified)	rRNA inh HTS -22 (no result: Xi reactivation, E-sel inducer)
CCN(CC)c1ccc(/C=C(\C#N)C(N)=S)cc1	rRNA inh HTS -22.5 (no result: PglD DTNB, RAD54 inh)
C[C@H]1CN([C@@H](C)CO)C(=O)c2cc(NC(=O)CCN3CCOCC3)ccc2O[C@H]1CN(C)S(=O)(=O)c1cccs1	none
COc1ccc(/C=C2\Oc3cc(OCC(N)=O)ccc3C2=O)cc1OC	rRNA inh HTS -29
O=C(COC(=O)c1n[nH]c2ccccc12)c1cccc(Br)c1	rRNA inh HTS -38.2
COc1ccc(CNCc2cccc(Oc3ccccc3)c2)cc1	rRNA inh HTS -25 (no result: PglD DTNB)
Cc1ccccc1-c1ccc([C@@H]2[C@@H](CO)N3CCCCN(S(=O)(=O)Cc4ccccc4)C[C@H]23)cc1	RAD52 inh 63
C[C@@H]1CCCCO[C@H](CN(C)CC2CC2)[C@H](C)CN([C@@H](C)CO)C(=O)c2cc(NC(=O)Nc3ccc4c(c3)OCO4)ccc2O1	RAD52 inh 55
C[C@@H]1CCCCO[C@H](CN(C)C(=O)Nc2ccc(C(F)(F)F)cc2)[C@H](C)CN([C@@H](C)CO)C(=O)c2cc(N(C)C)ccc2O1	RAD52 inh 78
C[C@H](CO)N1C[C@H](C)[C@H](CN(C)C(=O)C2CC2)Oc2cc(-c3ccc(C#N)cc3)ccc2S1(=O)=O	none (no result: E-sel inducer, rRNA inh HTS)
COc1ccccc1C(=O)Nc1ccc(S(=O)(=O)N2CCCCC2c2cccnc2)cc1 (stereo unspecified)	rRNA inh HTS -22.4 (no result: PglD DTNB, E-sel inducer, RAD54 inh)
COc1cnc(-c2ccccc2)c(-c2ccccc2)n1	rRNA inh HTS -32
C[C@@H]1CN([C@H](C)CO)C(=O)c2cc(NC(=O)Cc3cn(C)c4ccccc34)ccc2O[C@H]1CN(C)Cc1ccc2c(c1)OCO2	none
O=CN/N=C/c1c(O)ccc2ccccc12	rRNA inh HTS -20.0 (no result: PglD DTNB, RAD54 inh)
O=C(CCCSc1ccccc1)Nc1nc(-c2ccccn2)cs1	none (no result: Xi reactivation, E-sel inducer, rRNA inh HTS, RAD52 inh)
COc1cccc(CNC(=O)c2cccnc2Sc2ccc(C)cc2C)c1	rRNA inh HTS -31.0 (no result: E-sel inducer)
COc1ccc2c3c(n(C)c2c1)[C@H](CO)NCC31CCN(CC2CCCC2)CC1	none (no result: PglD DTNB, RAD54 inh)
COc1cccc(Cl)c1NC(=O)N1CCN(c2ccnc3cc(Cl)ccc23)CC1	rRNA inh HTS -31.7 (no result: PglD DTNB, RAD54 inh)
O=C(C1=C[C@@H](c2ccc(C(F)(F)F)cc2)C[C@@H](OCc2ccc(CO)cc2)O1)N1CCCC1	none (no result: Xi reactivation, PglD DTNB, E-sel inducer, rRNA inh HTS, RAD54 inh)
C[C@@H]1CCCCO[C@H](CN(C)C(=O)Nc2ccc(C(F)(F)F)cc2)[C@H](C)CN([C@H](C)CO)C(=O)c2cc(N(C)C)ccc2O1	none
CC1(C)C(=O)N(c2ccccc2)C(=O)c2ccccc21	E-sel inducer 52.5 (no result: PglD DTNB, RAD54 inh)
O=C(OCc1cccc(F)c1)c1ccc2c(=O)n3c(nc2c1)CCC3	Xi reactivation inconclusive, rRNA inh HTS -24 (no result: PglD DTNB, E-sel inducer, RAD54 inh)
Cc1ccc(NC(=O)c2ccc3c(c2)OCO3)cc1S(=O)(=O)N1CCOCC1	rRNA inh HTS -18 (no result: E-sel inducer)
Cc1ccc(NC(=O)Nc2ccon2)cc1Cl	rRNA inh HTS -34
Cc1ccc(OCCn2c(=S)[nH]c3c(N)ncnc32)cc1	rRNA inh HTS -37.2 (no result: PglD DTNB)
CCS(=O)(=O)N1CCCCN2[C@H](C1)[C@@H](c1ccc(-c3ccccc3C)cc1)[C@@H]2CO	none
COc1ccc(CN(C)C[C@@H]2Oc3c(NC(=O)Nc4ccc(F)cc4)cccc3C(=O)N([C@@H](C)CO)C[C@H]2C)cc1	E-sel inducer 261
C[C@@H]1CN([C@@H](C)CO)C(=O)c2cc(NC(=O)Nc3ccc4c(c3)OCO4)ccc2O[C@H]1CN(C)S(=O)(=O)c1ccc(F)cc1	none
COC(=O)COc1ccc2c(c1)O/C(=C\c1cccc([N+](=O)[O-])c1)C2=O	none
CN1CCN(c2ccc(-c3cccc(NC(=O)COc4ccc(Cl)cc4)c3)nn2)CC1	rRNA inh HTS -29.9
CCOC(=O)[C@]12CCC=C1N(Cc1ccccc1)C(=O)[C@H](CC(=O)NCCc1ccccc1OC)C2	none (no result: PglD DTNB, RAD54 inh)
CC(=O)N(C)C[C@@H]1Oc2ncc(C#C[C@@H](C)O)cc2C(=O)N([C@@H](C)CO)C[C@H]1C	none
Cc1cccc(NC(=O)/C(C#N)=C\c2cc(C)n(-c3ccc(C(=O)O)cc3)c2C)c1	rRNA inh HTS -28 (no result: PglD DTNB, E-sel inducer, RAD54 inh)
CC(C)(C)S(=O)N1Cc2cc(C(=O)Nc3ccc(-c4ccccc4)cc3)nc(-c3cccc(-c4cccc(F)c4)c3)c2[C@@H]1CCO (stereo partly specified)	E-sel inducer 28.9 (no result: PglD DTNB, RAD54 inh)
C[C@H](CO)N1C[C@H](C)[C@H](CN(C)C(=O)CCCN(C)C)OCCCC[C@H](C)Oc2ccc(NC(=O)Nc3ccccc3)cc2C1=O	none
C[C@H]1CN([C@@H](C)CO)C(=O)c2cc(NC(=O)Nc3ccc(C(F)(F)F)cc3)ccc2O[C@@H]1CN(C)S(=O)(=O)c1ccccc1	E-sel inducer 133 (no result: PglD DTNB, RAD54 inh)
COc1ccc(-c2ccc([C@@H]3[C@@H](CO)N4C(=O)CNC[C@H]34)cc2)cc1	none (no result: PglD DTNB, RAD54 inh)
CCOC(=O)/C(=C/C=C1\Sc2cc(C)c(C)cc2N1CC)C(C)=O	Xi reactivation 17 (no result: PglD DTNB, E-sel inducer, RAD54 inh)
Cc1n[nH]c(C)c1N=Nc1ccc(Br)cc1	rRNA inh HTS -36 (no result: E-sel inducer)
COc1ccc2c3c(n(C)c2c1)[C@@H](CO)NCC31CN(Cc2cc(-c3ccccc3)on2)C1	none (no result: PglD DTNB, RAD54 inh)
